Results published in publication PMC6097486 (International Journal of Biological Sciences, 2018).
Where no end group is shown, it is not given here.

Key:
NSCLC = details: ref [7]-[9]; cited from earlier work
[1] = ref [10]; cited from earlier work
FGFR1 = assay: Competitive elution of phage clones by FGF2; type: binding; details: 2 µg/ml FGF2, RT 1 h, 450 nm
How it was run: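 Phage clones (2 × 10^11 pfu/well) and control vcsM13 phage incubated on FGFR1 at RT for 1 h. Competitive elution with FGF2 (2 µg/ml) at RT for 1 h. Detection with anti-M13 mAb (37°C, 1 h), then goat anti-mouse IgG-HRP (37°C, 30 min) and TMB substrate. Absorbance read at 450 nm.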

A549 cells = assay: Tube formation assay on matrigel, A549 cells; type: cell-based, human; details: FGF2 10 ng/ml alone, 6 h, versus control (###P < 0.001)
CAM = assay: Chick chorioallantoic membrane; type: in vivo; details: FGF2 10 ng/ml alone, 24 h
How it was run: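 Test peptide applied with FGF2 (10 ng/ml) onto the CAM surface on day 8 of egg incubation. Incubation continued for 24 h, then the CAM surface was photographed to assess angiogenesis.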

[2] = system: FGFR1-ERK1/2 MAPK signaling pathway; assay: FGFR1-ERK1/2 MAPK signaling activation by FGF2; type: cell-based, human; details: stimulation with FGF2; A549 and NCI-H460 cells
How it was run: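 A549 and NCI-H460 cells (FGFR1-high human NSCLC) grown in DMEM/high glucose with 10% FBS at 37°C, 5% CO₂. Treatment 2 h; FGFR1 inhibitor PD173074 (100 nM) as positive control. Lysate protein (30 µg) run on 10% SDS-PAGE, transferred to PVDF, blocked in 8% nonfat milk/TBST. Probed for pFGFR1 and pERK1/2 (1:1000), normalised to β-actin.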

[3] = Gross toxicity and body weight in A549 xenograft nude mice; type: in vivo, BALB/cA nude mice; details: 5 mg/kg/day i.p., 28 days
How it was run: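 Female athymic nu/nu BALB/cA mice, 7 weeks old, SPF housing, received subcutaneous A549 cells (2 × 10^6 cells in 200 μL saline, mixed 1:1 with matrigel) into upper and lower back. Two days later, test compound in saline was given i.p. for 28 days; controls got the same volume of saline. Body weight was recorded weekly.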

human FGFR1 protein = target: T1, human FGFR1 protein (human, UniProt P11362 22-376); assay: SPR
T1 sequence (looked up): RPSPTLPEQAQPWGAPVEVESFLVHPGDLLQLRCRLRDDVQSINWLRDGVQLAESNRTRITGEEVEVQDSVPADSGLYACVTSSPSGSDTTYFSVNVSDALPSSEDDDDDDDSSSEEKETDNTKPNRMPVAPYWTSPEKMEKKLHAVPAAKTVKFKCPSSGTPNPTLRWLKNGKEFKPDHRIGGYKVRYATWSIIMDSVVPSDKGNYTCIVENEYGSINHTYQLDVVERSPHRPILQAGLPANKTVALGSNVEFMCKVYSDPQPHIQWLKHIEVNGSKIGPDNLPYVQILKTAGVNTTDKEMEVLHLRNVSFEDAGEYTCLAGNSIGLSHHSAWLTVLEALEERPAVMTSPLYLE

Molecule: COc1cc(OC)cc(-c2cc3cnc(N)nc3nc2NC(=O)NC(C)(C)C)c1 [PD166866]
- growth of NSCLC (NSCLC): suppress the growth of NSCLC

Molecule: CCN(CC)CCCCNc1ncc2cc(-c3cc(OC)cc(OC)c3)c(NC(=O)NC(C)(C)C)nc2n1 [PD173074]
- toxicity / clinical progress [1]: failed to enter phase II clinical trials due to their high toxicities
- growth of NSCLC (NSCLC): suppress the growth of NSCLC

Molecule: Cc1c[nH]c(/C=C2\C(=O)Nc3ccccc32)c1CCC(=O)O [SU5402]
- toxicity / clinical progress [1]: failed to enter phase II clinical trials due to their high toxicities
- growth of NSCLC (NSCLC): suppress the growth of NSCLC

Molecule: FGF2: Specific ligand of FGFR1 (PeproTech)
- elution efficiency for the phage clones (FGFR1): high elution efficiency
- tube formation (A549 cells): significantly induce tube formation
- angiogenesis (CAM): significantly induce angiogenesis
- activation of FGFR1-ERK1/2 MAPK signaling pathway [2]: evident

Molecule: FHDAWPNLSKSS [R1-P2]
- toxicity observed ([3]; n = 5): no remarkable toxicity observed
- abnormal gross phenotypes including weight loss ([3]; n = 5, body weight recorded weekly): no signs of abnormal gross phenotypes including weight loss

Molecule: FHDAWPNLSKSS [peptide R1-P2]
- Kd (human FGFR1 protein): ~154 nM
